# Results taken from ChEMBL document CHEMBL1134690, “Preparation and cytotoxicity toward cancer cells of mono(arylimino) derivatives of beta-lapachone” (2001).
# Legend:
# Type in all cases: functional
# [1] = test system: CCRF-CEM; experiment: Cytotoxicity against leukemia CCRF-CEM cell lines; settings: Homo sapiens
# Summary of the method: (§1)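 NCI human tumor cell line screen. Growth inhibition was read across a test range of 10^-4 to 10^-8 M. GI50 is the concentration giving 50% growth inhibition.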
# [2] = test system: Panel (Carcinoma cell lines); experiment: Mean graph midpoint growth inhibition of human cancer cell lines
# Summary of the method: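 Mean graph midpoint: the average GI50 across all human cancer cell lines successfully tested (~55) in the NCI screen. Values below or above the 10^-4 to 10^-8 M test range were set to the minimum (10^-8 M) or maximum (10^-4 M) concentration screened.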
# [3] = test system: COLO 205; experiment: Cytotoxicity against colon […] cell lines; settings: Homo sapiens; summary of the method: as §1
# [4] = test system: LOX IMVI; experiment: Cytotoxicity against melanoma LOXIMVI cell lines; settings: Homo sapiens; summary of the method: as §1
# [5] = test system: DU-145; experiment: Cytotoxicity against prostate DU-145 cell lines; settings: Homo sapiens; summary of the method: as §1
# [6] = test system: OVCAR-5; experiment: Cytotoxicity against ovarian OVCAR-5 cell lines; settings: Homo sapiens; summary of the method: as §1
# [7] = test system: SF-295; experiment: Cytotoxicity against CNS SF-295 cell lines; settings: Homo sapiens; summary of the method: as §1
# [8] = test system: SN12C; experiment: Cytotoxicity against renal SN12C cell lines; settings: Homo sapiens; summary of the method: as §1
# [9] = test system: NCI-H23; experiment: Cytotoxicity against lung NCI-H23 cell lines; settings: Homo sapiens; summary of the method: as §1
# [10] = test system: MDA-MB-435; experiment: Cytotoxicity against breast MDA-MB-435 cell lines; settings: Homo sapiens; summary of the method: as §1
SMILES,GI50 [1] [nM],MGM [2] [µM],GI50 [3] [nM],GI50 [4] [nM],GI50 [5] [nM],GI50 [6] [nM],GI50 [7] [nM],GI50 [8] [nM],GI50 [9] [nM],GI50 [10] [nM]
Cc1ccc(/N=C2\C(=O)C3=C(OC(C)(C)CC3)c3ccccc32)cc1,2560,0.89,1800,300,1760,2030,1260,460,920,190
CC1(C)CCC2=C(O1)c1ccccc1/C(=N/c1ccc([N+](=O)[O-])cc1)C2=O,19600,15.5,16800,7590,16800,14500,14900,15900,18300,15800
COc1ccc(/N=C2\C(=O)C3=C(OC(C)(C)CC3)c3ccccc32)cc1,1540,1.15,1020,890,870,12300,880,900,1170,96
CC1(C)CCC2=C(O1)c1ccccc1C(=O)C2=O [LAPACHONE],1410,1.12,1780,310,1740,1820,1540,1450,760,21400
CC1(C)CCC2=C(O1)c1ccccc1/C(=N/c1ccccc1)C2=O,1550,1.17,1550,220,1560,1810,1860,1120,1230,200
